≈ marks a conversion by molar mass, not a printed value.
Columns and labels:
Candida albicans [1] = test: In vitro inhibition of yeast cell growth of candida albicans; assay type: functional, organism-based
Candida albicans [2] = test: In vitro inhibition of yeast-to-hypha transition in candida albicans; assay type: functional, organism-based
Candida albicans [3] = test: In vitro inhibition of yeast-to-hypha transition in candida albicans; No inhibition; assay type: functional, organism-based
Candida albicans [4] = test: In vitro inhibition of yeast cell growth of candida albicans; No inhibition; assay type: functional, organism-based
Candida albicans [5] = test: In vitro inhibition of yeast cell growth of candida albicans at a concentration of 100 ug/mL; assay type: functional
Candida albicans [6] = test: In vitro inhibition of yeast-to-hypha transition in candida albicans at a concentration of 100 ug/mL; assay type: functional
In short: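 C. albicans ATCC 10231 grown 48 h at 30 °C in YPD, washed twice in sterile water. DMSO stocks diluted in glucose salts (GS) medium, final DMSO below 0.5%. Cells at 10^5 cells/mL in GS with compound, 4 h at 37 °C. Yeast vs hypha (germ tube) percentages counted microscopically on 200 cells from triplicate dishes, relative to 0.5% DMSO control. Highest concentration tested.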

Row | SMILES | IC50 (Candida albicans [3]) [µg/mL] | IC50 (Candida albicans [4]) [µg/mL] | further results
1 | CC(C)=CCC/C(C)=C/CC/C(C)=C/C(N)=O | – | – | IC50 (Candida albicans [1]): 26.3 µg/mL (≈ 112 µM); IC50 (Candida albicans [2]): 20.7 µg/mL (≈ 88 µM)
2 | CC(C)=CCC/C(C)=C/CC/C(C)=C/C(=O)N1CCOCC1 | – | – | IC50 (Candida albicans [1]): 87.5 µg/mL (≈ 286 µM); IC50 (Candida albicans [2]): 41 µg/mL (≈ 134 µM)
3 | CC(C)=CCC/C(C)=C/C(=O)O | > 100 | – | inhibition at 100 µg/mL (Candida albicans [5]): 57%
4 | CC(C)=CCC/C(C)=C/CC/C(C)=C\C(=O)O | – | > 100 | inhibition at 100 µg/mL (Candida albicans [6]): 18%
5 | CC(C)=CCC/C(C)=C/CC/C(C)=C/C(=O)N(C)C | – | – | IC50 (Candida albicans [1]): 43.7 µg/mL (≈ 166 µM); IC50 (Candida albicans [2]): 16.9 µg/mL (≈ 64.3 µM)
6 | COC(=O)/C=C(\C)CC/C=C(\C)CCC=C(C)C | > 100 | > 100 | –
7 | C=CCNC(=O)/C=C(\C)CC/C=C(\C)CCC=C(C)C | > 100 | > 100 | –
8 | CNC(=O)/C=C(\C)CC/C=C(\C)CCC=C(C)C | > 100 | > 100 | –
9 | CC(C)=CCC/C(C)=C/CC/C(C)=C/C(=O)OC/C=C/c1ccccc1 | > 100 | > 100 | –
10 | CC(C)=CCC/C(C)=C/CC/C(C)=C/C(=O)O | – | > 100 | IC50 (Candida albicans [2]): 4.56 µg/mL (≈ 19.3 µM)
11 | CC(C)=CCC/C(C)=C/CC/C(C)=C/CO [FARNESOL] | – | – | inhibition at 100 µg/mL (Candida albicans [5]): 35%; IC50 (Candida albicans [2]): 2.82 µg/mL (≈ 12.7 µM)
12 | CC(C)=CCC/C(C)=C/CC/C(C)=C/CC/C(C)=C/C(=O)O [GERANYLGERANOIC ACID] | > 100 | > 100 | –

More lines, main results first:

Row | IC50 (Candida albicans [3]) [µg/mL] | SMILES | IC50 (Candida albicans [4]) [µg/mL] | further results
13 | > 100 | CC(C)=CCC/C(C)=C/CC/C(C)=C/COC(=O)/C=C(\C)CC/C=C(\C)CCC=C(C)C | > 100 | –
14 | > 100 | C=CCOC(=O)/C=C(\C)CC/C=C(\C)CCC=C(C)C | > 100 | –
15 | > 100 | CC(C)=CCC/C(C)=C/CC/C(C)=C/C(=O)OC/C=C(\C)CCC=C(C)C | > 100 | –
16 | > 100 | CC(C)=CCC/C(C)=C/CC/C(C)=C/C(=O)OCC=C(C)C | > 100 | –
17 | > 100 | CC(C)=CCC/C(C)=C/CC/C(C)=C/C(=O)OCc1ccccc1 | > 100 | –
